Results taken from ChEMBL document CHEMBL1681754, “Synthesis, structure, molecular docking, and structure-activity relationship analysis of enamines: 3-aryl-4-alkylaminofuran-2(5H)-ones as potential antibacterials” (Bioorg Med Chem, 2011).
Converted amounts (≈) assume the structure as drawn.

What was measured:
Streptococcus pneumoniae = assay: Antimicrobial activity against Streptococcus pneumoniae R6 by broth microdilution method; assay type: functional
[1] = Inhibition of Staphylococcus aureus tyrosyl-tRNA synthetase by aminoacylation assay
Procedure, shortened: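 S. aureus TyrRS overexpressed in E. coli and purified (~98% by SDS–PAGE). Enzyme (0.2 nM) preincubated with a range of inhibitor concentrations for 10 min at room temperature, then prewarmed mix added at 37 °C. TCA-precipitated charged tRNA counted by scintillation; IC₅₀ is the concentration halving activity.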

Candida albicans = assay: Antimicrobial activity against Candida albicans ATCC 10231 after 48 hrs by MTT assay; assay type: functional; settings: ATCC 10231, 48 h
Procedure, shortened: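 Antifungal MTT colorimetric microdilution in RPMI-1640 medium. Compounds serially diluted in sterile medium (50% v/v DMSO in PBS). Inoculum approx. 10⁵ cfu/mL, plates at 27 °C for 48 h. Then PBS with 2 mg/mL MTT added, 4–5 h at room temperature. After a further 12 h, OD read at 550 nm to give MIC₅₀.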

Bacillus subtilis = assay: Antimicrobial activity against Bacillus subtilis ATCC 6633 after 24 hrs by MTT assay; assay type: functional; settings: ATCC 6633, 24 h
Procedure, shortened: (§1)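 MTT colorimetric broth microdilution in LB medium. Compounds serially diluted in sterile medium (50% v/v DMSO in PBS). Inoculum approx. 10⁵ cfu/mL, 37 °C for 24 h. Then 50 µL PBS with 2 mg/mL MTT added per well, 4–5 h at room temperature. After a further 12 h at room temperature, OD read at 550 nm to give MIC₅₀.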

Staphylococcus aureus = assay: Antimicrobial activity against Staphylococcus aureus ATCC 25923 after 24 hrs by MTT assay; assay type: functional; settings: ATCC 25923, 24 h; procedure, shortened: as §1
Escherichia coli = assay: Antimicrobial activity against Escherichia coli ATCC 35218 after 24 hrs by MTT assay; assay type: functional; settings: ATCC 35218, 24 h; procedure, shortened: as §1

Row | MIC (Streptococcus pneumoniae) [µg/mL] | IC50 [1] [µM] | MIC50 (Candida albicans) [µg/mL] | MIC50 (Bacillus subtilis) [µg/mL] | MIC50 (Staphylococcus aureus) [µg/mL] | MIC50 (Escherichia coli; read-out: MIC50) [µg/mL] | MIC50 (Escherichia coli) [µg/mL] | Structure (SMILES)
1 | > 64 | 0.003 | – | – | – | – | – | N[C@@H](Cc1ccc(O)cc1)C(=O)N[C@H](C(=O)O)[C@H]1[C@H](O)[C@](O)(CO)[C@@H](O)CN1O
2 | – | 8.9 | 83.9 (≈ 280 µM) | > 100 | 25.3 (≈ 84.4 µM) | > 100 | – | O=C1OCC(NCc2ccccc2)=C1c1cccc(Cl)c1
3 | – | – | 49.8 (≈ 162 µM) | 50 (≈ 162 µM) | 37.1 (≈ 120 µM) | > 100 | – | O=C1OCC(N2CCCC2)=C1c1ccc(Br)cc1
4 | – | 7.7 | 74.4 (≈ 231 µM) | > 100 | 21.8 (≈ 67.7 µM) | > 100 | – | O=C1OCC(N2CCCCC2)=C1c1ccc(Br)cc1
5 | – | – | 89.7 (≈ 277 µM) | 91.8 (≈ 283 µM) | 42.6 (≈ 131 µM) | > 100 | – | O=C1OCC(N2CCOCC2)=C1c1ccc(Br)cc1
6 | – | – | 77.4 (≈ 239 µM) | 78.5 (≈ 243 µM) | 54.7 (≈ 169 µM) | > 100 | – | O=C1OCC(N2CCNCC2)=C1c1ccc(Br)cc1
7 | – | 3.3 | 3.5 (≈ 9.53 µM) | 24.7 (≈ 67.3 µM) | 9.7 (≈ 26.4 µM) | > 100 | – | O=C1OCC(NCCN2CCOCC2)=C1c1ccc(Br)cc1
8 | – | 14.5 | 62.8 (≈ 187 µM) | 86.7 (≈ 258 µM) | 27.8 (≈ 82.7 µM) | > 100 | – | O=C1OCC(NC2CCCCC2)=C1c1ccc(Br)cc1
9 | – | – | > 100 | > 100 | 87.2 (≈ 294 µM) | > 100 | – | CCCNC1=C(c2ccc(Br)cc2)C(=O)OC1
10 | – | – | > 100 | > 100 | > 100 | > 100 | – | CCCCNC1=C(c2ccc(Br)cc2)C(=O)OC1
11 | – | – | > 100 | > 100 | > 100 | > 100 | – | CN(C)C1=C(c2ccc(Br)cc2)C(=O)OC1
12 | – | – | > 100 | > 100 | 57.6 (≈ 167 µM) | > 100 | – | O=C1OCC(NCc2ccccc2)=C1c1ccc(Br)cc1
13 | – | 0.12 | 5.2 (≈ 13.3 µM) | 9.5 (≈ 24.3 µM) | 0.42 (≈ 1.08 µM) | 79.4 (≈ 203 µM) | – | O=C1OCC(NNc2ccc([N+](=O)[O-])cc2)=C1c1ccc(Br)cc1
14 | – | 0.24 | 13.1 (≈ 42.1 µM) | 15.6 (≈ 50.1 µM) | 0.85 (≈ 2.73 µM) | > 100 | – | O=C1OCC(NNc2ccc([N+](=O)[O-])cc2)=C1c1ccccc1
15 | – | – | > 100 | > 100 | 88.4 (≈ 335 µM) | > 100 | – | O=C1OCC(N2CCCC2)=C1c1ccc(Cl)cc1
16 | – | 5.6 | 71.2 (≈ 270 µM) | 87.4 (≈ 331 µM) | 12.6 (≈ 47.8 µM) | > 100 | – | O=C1OCC(N2CCCC2)=C1c1cccc(Cl)c1
17 | – | 2.8 | 33.1 (≈ 119 µM) | 41.6 (≈ 150 µM) | 7.5 (≈ 27 µM) | > 100 | – | O=C1OCC(N2CCCCC2)=C1c1cccc(Cl)c1

Row | MIC (Streptococcus pneumoniae) [µg/mL] | IC50 [1] [µM] | MIC50 (Candida albicans) [µg/mL] | MIC50 (Bacillus subtilis) [µg/mL] | MIC50 (Staphylococcus aureus) [µg/mL] | MIC50 (Escherichia coli; read-out: MIC50) [µg/mL] | MIC50 (Escherichia coli) [µg/mL] | Structure (SMILES)
18 | – | 10.8 | 74.6 (≈ 267 µM) | 93.1 (≈ 333 µM) | 25.7 (≈ 91.9 µM) | > 100 | – | O=C1OCC(N2CCOCC2)=C1c1cccc(Cl)c1
19 | – | – | > 100 | > 100 | 37.4 (≈ 134 µM) | > 100 | – | O=C1OCC(N2CCNCC2)=C1c1cccc(Cl)c1
20 | – | – | > 100 | > 100 | 65.2 (≈ 223 µM) | > 100 | – | CN1CCN(C2=C(c3cccc(Cl)c3)C(=O)OC2)CC1
21 | – | 0.86 | 21.3 (≈ 66 µM) | 27.9 (≈ 86.4 µM) | 3.2 (≈ 9.91 µM) | > 100 | – | O=C1OCC(NCCN2CCOCC2)=C1c1cccc(Cl)c1
22 | – | – | > 100 | > 100 | 52.4 (≈ 208 µM) | > 100 | – | CCCNC1=C(c2cccc(Cl)c2)C(=O)OC1
23 | – | – | 9.08 (≈ 34.2 µM) | > 100 | > 100 | > 100 | – | CCCCNC1=C(c2cccc(Cl)c2)C(=O)OC1
24 | – | – | > 100 | > 100 | > 100 | > 100 | – | COc1ccc(C2=C(N3CCCC3)COC2=O)cc1OC
25 | – | – | > 100 | > 100 | > 100 | > 100 | – | COc1ccc(C2=C(N3CCCCC3)COC2=O)cc1OC
26 | – | – | > 100 | > 100 | > 100 | > 100 | – | COc1ccc(C2=C(N3CCOCC3)COC2=O)cc1OC
27 | – | – | > 100 | > 100 | > 100 | > 100 | – | COc1ccc(C2=C(N3CCNCC3)COC2=O)cc1OC
28 | – | – | > 100 | > 100 | > 100 | > 100 | – | COc1ccc(C2=C(NC3CCCCC3)COC2=O)cc1OC
29 | – | – | > 100 | > 100 | 68.3 (≈ 196 µM) | > 100 | – | COc1ccc(C2=C(NCCN3CCOCC3)COC2=O)cc1OC
30 | – | – | > 100 | > 100 | > 100 | > 100 | – | CCCCNC1=C(c2ccc(OC)c(OC)c2)C(=O)OC1
31 | – | – | > 100 | > 100 | > 100 | > 100 | – | COc1ccc(C2=C(NCc3ccccc3)COC2=O)cc1OC
32 | – | – | > 100 | > 100 | 61.4 (≈ 218 µM) | > 100 | – | CN(C)C1=C(c2cccc(Br)c2)C(=O)OC1
33 | – | – | – | 0.43 (≈ 0.888 µM) | 1 (≈ 2.06 µM) | – | – | NC[C@H]1O[C@H](O[C@H]2[C@H](O)[C@@H](O[C@H]3O[C@H](CO)[C@@H](O)[C@H](N)[C@H]3O)[C@H](N)C[C@@H]2N)[C@H](O)[C@@H](O)[C@@H]1O [KANAMYCIN]
34 | – | – | – | – | – | – | 2.5 (≈ 7.48 µM) | CC1(C)S[C@@H]2[C@H](NC(=O)Cc3ccccc3)C(=O)N2[C@H]1C(=O)O [PENICILLIN G]

Row | Structure (SMILES) | MIC (Streptococcus pneumoniae) [µg/mL] | IC50 [1] [µM] | MIC50 (Candida albicans) [µg/mL] | MIC50 (Bacillus subtilis) [µg/mL] | MIC50 (Staphylococcus aureus) [µg/mL] | MIC50 (Escherichia coli; read-out: MIC50) [µg/mL] | MIC50 (Escherichia coli) [µg/mL]
35 | CC(=O)N1CCN(c2ccc(OCC3COC(Cn4ccnc4)(c4ccc(Cl)cc4Cl)O3)cc2)CC1 (stereo not given) [KETOCONAZOLE] | – | – | 4.4 (≈ 8.28 µM) | – | – | – | –
